System: MS2 coat protein
Experiment: apparent Kd, MS2 coat protein; higher = weaker binding; RNA-MaP array; FMN 200 µM where present
Summary of the method: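 On Illumina sequencing-chip clusters, designs were transcribed by stalled E. coli RNA polymerase and titrated with SNAP-549-labelled MS2 coat protein (0.7 or 1.5 nM, doubling to 3 µM), without and then with constant ligand, in 100 mM Tris-HCl pH 7.5, 80 mM KCl, 4 mM MgCl2, BSA, DTT, yeast tRNA and Tween-20. Apparent Kd is the median of filtered per-cluster curve fits to green signal normalised to red-channel RNA signal and control-cluster median Fmax.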

[1] = designed as: OFF switch for flavin mononucleotide, no ligand
[2] = ligand present: flavin mononucleotide, designed as: OFF switch for flavin mononucleotide
[3] = designed as: ON switch for flavin mononucleotide, no ligand
[4] = ligand present: flavin mononucleotide, designed as: ON switch for flavin mononucleotide

Sequence	apparent Kd [1]	apparent Kd [2]	apparent Kd [3]	apparent Kd [4]
AAGGAUCGAGGAUAUACAUAGAUACAGAUACAUGUAGACCUACAUGAGGAUCACCCAUGUAGAAGGCGAUCAUA	18.8 nM	33.7 nM		
GCGUCUUAGUAGAAGGGACAUCGGCUGGUAAGCAUCAUCUCCUUCUCACAUGAGGAUCACCCAUGUCAGGAUAUACUAAGAUGC	11.5 nM	43.1 nM		
CUAUGGCAAGGAUAUCUUGGCUAGAACAUGAGGAUCACCCAUGUCUACUGUACUAAUAUCGGAGAAGGUGCUAGAA	27.6 nM	19.1 nM		
CAUUAAUUCAUUAUAGUAAUUAUACAGGAUAUGUUACAUGAGGAUCACCCAUGUAUUCAUGGUAUACAGAAGGGUAAUACUAGA	12.6 nM	13.9 nM		
GUCAGCUCGUGAGGAUAUACAUGUGCUGGAGACAGCACUAAUUAAUUCACAUGAGGAUCACCCAUGUAGAAGGCACGAGCUGAU	16.2 nM	19.6 nM		
AGUCAGAGCAGAGGAUAUAUACAUGAGGAUCACCCAUGUGACUGACUACGCUAGAAAUAGCAUGUAUAGAAGGCUGCUCUGACA	344 nM	911 nM		
ACAUGAGGAUCACCCAUGUUAAACGAGGAUAUUUGACUGCACAUGAGGUUCGCCCAUGUCCUGCCGAAGAAGGUGUGAAUAAUU			17.6 nM	13.5 nM
UAAAUAAGUGUGAGGAUAUGCUGGUCCUUGGAUCAGCAGAAGGCACAUGAGGAUCACCCAUGUAAUAUAUUUAU	85.2 nM	316 nM		
GCAAUAGCAUGAGGAUAUGCUGGAGUUUAGACAGUAGAAGGCAUGUCAUAAGACAUGAGGAUCACCCAUGUAAUUACAAUAGCA			45.9 nM	22.1 nM
CUUUUGUGAGGAUAUGUGGCUUCGAUCGUGAGAUCGAGGCUACAGAAGGCACAUGAGGAUCACCCAUGUUCCUU	17.6 nM	69.7 nM		
AGCUACGUUUCGUAGCAGUGUCAUCGAGAAGGCUCAUAAACAUGAGGAUCACCCAUGUAAACAUGGGAGGAUAUCGAUGAUACA			39.6 nM	6.5 nM
UGUCGGAGCAGAGGAUAUACAUGAGGAUCACCCAUGUAAUAUGAUCUAGCCUGGAAACAGGCAAUGUAGAAGGCUGCUCCGACA	92.6 nM	1020 nM		
UAUAUAUAGUAAGGAUAUGUAUUUAUUUUAUUAACAGAAGGUACUGACAUGAGGAUCACCCAUGUUUUAGUGUGGGCAUGUAGA	103 nM	146 nM		
GUCAGCUCGUGAGGAUAUACAACACUGCUUCGGCAGUGUAUUAAGAUCACAUGAGGAUCACCCAUGUAGAAGGCAAGAGCUGAU	13.2 nM	227 nM		
UAUGUACGAGGAUAUACAUAGAUACAGAUACAUGUAGACGUACAUGAGGAUCACCCAUGUAGAAGGCGUAUAUA	101 nM	122 nM		
GAGAUGUGAGGAUAUCUAGACCGCGGCAGAGCUGCGGUCCGAGAGAAGGCACAUGAGGAUCACCCAUGUGAUGA	57 nM	207 nM		
GUGUACGGAGGAUAUAUGUGGGCAGCAUACGCUGCAGCUUCACAUGAGGAUCACCCAUGUAGAAGGCUGUACAC	28.7 nM	169 nM		
GAGCGGGAAACAUGAGGAUCACCCAUGUGAUGAAUCCUCACAUAGGAUAUCCACACGAGAAGUGUGGAGAAGGAUGACCCGGUC	1120 nM	1700 nM		
ACAUGAUAUGUAGGAUAUCACAACAUGAGUUUUAAAAUUGUAAUUUAGGAUUGAGAAGGACAUUUACAUGAGGAUCACCCAUGU	18.6 nM	14.7 nM		
UUGGUAUUCGUAGGAUAUCUGUCGCCACCGUGUGGAGAAGGACGAACAUGAGGAUCACCCAUGUAUCAUGGUGUGGGCUUUGUU	504 nM	470 nM		
ACAUGAGGAUCUCCCAUGUAAAAUUAGGAUAUAUAACUGCACAUGAGGAUCACCCAUGUUUAACCGUAGAAGGGAUAAAUAAUU				786 nM
AAGAAGAACGUAGGAUAUCAAUGAGGAUCACCCUGAGAAGGACGUGAGGACAUGAGGAUCACCCAUGUGGAUCACCCAUGUCAU	168 nM	130 nM		
GACAUGAGGAUCACCCAUGUCCGGGCCAAAAGAAGAAAUACCAGAAGGACCGGCAGAAAUGAGCGGUAGGAUAUGGGAUUCGUG			36.7 nM	12.1 nM
GUAUCGUAUGUGAGGAUAUAUUUGUCCUUGGAUUUGUAGAAGGCACAUGAGGAUCACCCAUGUCCUAGUGGUCC	35.1 nM	34.9 nM		
AAUACAUGAGGAUCACCCAUGUAAAGUUCAAACAAUAUGAGUGAGGAUAUACUGAGUUAGUUAUGGUAGAAGGCACUGGGUACA			23.1 nM	21.8 nM
UAAAUACAUGAGGAUCACCCAUGUGAGGAUAUCCGAUGAUUCGGAGAAAGGACCCGUUGGAGAAGGCAUAGGGC	27.1 nM	21 nM		
AAAUAAAUGUAAGGAUAUCGGUUUCAGAGAACGCGAGAAGGUACAUGAGGAUCACCCAUGUUCCGUUGGGUUAACUUGAUCGCC	7.14 nM	13.6 nM		
UUUUAACAUGAGGAUCACCCAUGUGAGGAUAUCGAAAUUUUUAUUAAUAUUAAUAAAACGAGAAGGCACAUUUU	56 nM	69.3 nM		

Sequence	apparent Kd [1]	apparent Kd [2]	apparent Kd [3]	apparent Kd [4]
UCGGCGCGAGGAUAUACGGUUGCUUUUUAGGGUCGUGGCGUACAUGAGGAUCACCCAUGUAGAAGGCGCGCCGC	16.1 nM	30.2 nM		
CGAGACCUCACAGGAUAUGCUGGACUUUGUCCAGCAGAAGGGUGAAAACAUGAGGAUCACCCAUGUAUGGUCUCCAAAUUUAAU			176 nM	13.9 nM
UGAUAACAUGUAGGAUAUCCAGCAUUGACCAUCGGAGAAGGACAUGAGGAUCACCCAUGUACCGAUACAAUGGGAUAACGGAAU	15.7 nM	17.7 nM		
ACAUGAGGAUCACCCAUGUAGAGUGAAGAAGGUAGAUACUUGUGACUCUCCCAUGUACAUAGGACUGAGGAUAUUCUAAUAAUU			24.2 nM	20.9 nM
UGUCGGAGCAGAGGAUAUUACAUGAGGAUCACCCAUGUAUGAACCAAUAGCUGGAAACUGCAAUGUAAGAAGGCUGCUCCGACA	11.9 nM	107 nM		
UUUAUGUCAGGAUAUGAGUAGUAGAACAAUAGUACUACUACUCAGAAGGGACAUGAGGAUCACCCAUGUUCUUC	16.7 nM	46.6 nM		
AAAAAGUGAGGAUAUACGAAAAAAAAAAAAAAAAAAGGUGAACAUGAGGAUCACCCAUGUAGAAGGCACAAAAA	311 nM	243 nM		
UAUAUAUAGUAAGGAUAUGUAUUAGUUUUAUAAACAGAAGGUACUGACAUGAGGAUCACCCAUGUUUUAGUGUGGGCAUGUAGA	90 nM	144 nM		
GUGUACAGAGGAUAUACAGGAGCAUGGAAACAUGCAACCUCACAUGAGGAUCACCCAUGUAGAAGGCUGUACAC	154 nM	81.3 nM		
UGCCGUGUACAGAAGGGCGACAUGAGGAUCACCCAUGUCUCCUUGUUGGUCGUAGGAUAUGUACCGUGGCUCUCUACUGUGGGA	5.47 nM	6.75 nM		
UUUUAACAUGAGGAUCACCCAUGUGAGGAUAUCGAAAUUUAUAUUUAUAUUUAUAAAACGAGAAGGCACAUUUU	103 nM	119 nM		
GCUUGUGAAGGAUAUACUGGCGGCAUGCGCUCGGCGCGCGCACAUGAGGAUCACCCAUGUAGAAGGUCAAACGU	20.2 nM	20.2 nM		
CUAUUUAGUGCCUCAUUUACAUGAGGAUCACCCAUGUUAACUUAGGAUAUAUUUAUAUUGUUAGAGUAGAAGGAAGUACAUUUU	237 nM	208 nM		
UUUUAAUAAGAGAAGGAGCACUUCAUGAGGAUCACCCAUGUGUUAGUAGUUAGGAUAUUUAAUAACAUGAGGAUCACCCAUGUC			159 nM	123 nM
GUUGUUACUGAGGAUAUUAUUUUAUUCGAUUGAUAAGAAGGCAGUACAUGAGGAUCACCCAUGUGGGUAGUUUG	355 nM	586 nM		
UUGCAGUGCGGGUAGGAUAUGUAGGGUGGUACAUGAGGAUCACCCAUGUGUCCACCCUUCUUCCGGCAGAAGGGCCUGUCACUGC			15.2 nM	13.5 nM
UUUGUAAUGUCAGGAUAUUUUAUAAGUCAUACUGAAGAAGGGAUAAUUAUACUCAUGUACAUGAGGAUCACCCAUGUUAAAUAU			43.6 nM	33.6 nM
GGAACUUAGGGAGGAUAUAGGCGACAUGAGGAUCACCCAUGUACGGAGGGCUCUUCCCGUGUUCACUAGAAGGCCCAUGUUACC	19.4 nM	75 nM		
GUGGCUAGUGCAGGAUAUUGGCGCGUGUAGUGUCGAGAAGGGCACAUGAGGAUCACCCAUGUGAUCAAUCACUGCUAAGGUCGC	6.98 nM	7.69 nM		
AGGAGAAAUGUAGGAUAUGGGCGGGUAUAUGGGCAAAGCGCAUAUACCCGCCCAGAAGGACAUGAGGAUCACCCAUGUUUCCCU	12.2 nM	13.3 nM		
CUUGUUUAUGUGAGGAUAUACUGUUAGUAAUGUUUGUAGAAGGUACAUGAGGAUCACCCAUGUUUAUUUAUAUU	19.2 nM	18 nM		
UGAACCAUGACAUGAGAUGACAUGAGGAUCACCCAUGUGUACAAGGAUAUGUUGGUCGACGAUCGGCAGAAGGUGUAAUGGGAU	58.9 nM	196 nM		
GUCAGCUGGUGAGGAUAUACAACACUGCUUCGGCAGUGUAUUAAGAUCACAUGAGGAUCACCCAUGUAGAAGGCACGAGCUGAU	13.1 nM	207 nM		
AGAACAUGAGGAUCACCCAUGUAAAGAUCGGUUAAUAAGGGUGAGGAUAUGCUUAAAAUAAGGUAGCAGAAGGUACUUGGUACA			247 nM	345 nM
GCUAUCGAUGUAGGAUAUGCUAGGGAAACCCUGGCAGAAGGACAUGAGGAUCACCCAUGUCAAUGGAUGGAGAGAAGAGAUGGC	25.6 nM	74.3 nM		
AGUGCUAUGUAGAAGGCAGAUCUGAUUCAGAUCUGAGGAUAUACAUGAGGAUCACCCAUGUUAUGCACCAGCACGAGAGUGCAU	20 nM	98 nM		
UGAGCCUCGUGAGGAUAUACAUGAGGAUCACCCAUGUAAUAAAGUGAACGGAGGAAACUCCGAAUGUAGAAGGCACGAGGCUCA	47.9 nM	443 nM		

From the EternaBench riboswitch data
